# Experimental data: PMC4959095 (The Journal of Pharmacology and Experimental Therapeutics, 2016)
# Experiments:
# hOTR (oxytocin receptor) = molecular target: T1, hOTR (oxytocin receptor) (Homo sapiens, UniProt P30559); type: cell-based; settings: calcium flux, normalized to control responses
# T1 sequence (P30559 1-389): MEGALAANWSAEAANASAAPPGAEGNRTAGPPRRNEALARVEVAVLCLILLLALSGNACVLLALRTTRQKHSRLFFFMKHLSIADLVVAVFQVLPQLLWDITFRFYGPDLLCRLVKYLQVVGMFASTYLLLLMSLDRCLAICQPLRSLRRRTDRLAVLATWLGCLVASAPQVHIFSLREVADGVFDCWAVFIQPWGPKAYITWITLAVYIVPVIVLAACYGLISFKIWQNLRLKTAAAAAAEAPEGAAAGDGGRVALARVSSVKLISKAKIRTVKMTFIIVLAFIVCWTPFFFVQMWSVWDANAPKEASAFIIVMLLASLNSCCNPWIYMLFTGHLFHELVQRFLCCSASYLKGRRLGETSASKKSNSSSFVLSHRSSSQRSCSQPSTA
# V1a receptor = V1a receptor (Homo sapiens, UniProt P37288); test: V1a receptor functional agonist assay; type: cell-based
# Sequence of V1a receptor (P37288 whole entry): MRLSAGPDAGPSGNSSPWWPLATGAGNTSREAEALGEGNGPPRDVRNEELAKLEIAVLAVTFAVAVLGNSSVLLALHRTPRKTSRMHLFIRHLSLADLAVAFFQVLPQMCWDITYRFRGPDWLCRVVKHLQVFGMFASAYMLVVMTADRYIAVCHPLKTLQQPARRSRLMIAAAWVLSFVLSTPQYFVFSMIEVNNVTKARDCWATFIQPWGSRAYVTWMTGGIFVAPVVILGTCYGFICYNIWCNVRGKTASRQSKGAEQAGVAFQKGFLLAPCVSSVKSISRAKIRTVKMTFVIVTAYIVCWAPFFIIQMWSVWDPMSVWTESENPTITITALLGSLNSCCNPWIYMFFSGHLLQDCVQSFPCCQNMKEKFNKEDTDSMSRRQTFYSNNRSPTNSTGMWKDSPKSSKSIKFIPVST
# [1] = intravenous pharmacokinetics in rats; type: in vivo; settings: male, Wistar Hannover, rat, plasma, 0.1 mg/kg
# In short: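 Jugular vein-cannulated male Wistar Hannover rats (250–300 g; n = 3) got a single i.v. bolus at 1 ml/kg. The native peptide was in 10% propylene glycol/90% 20 mM sodium phosphate, pH 7.4; the analog in 10% SEDDs/90% 20 mM phosphate, pH 5. Serial cannula blood was drawn predose and at 0.033–24 hours. Plasma standard curve ran 0.1–250 ng/ml with 1/x2 linear regression.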
# [2] = subcutaneous nondepot pharmacokinetics in mice; type: in vivo, mouse
# In short: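 Male C57BL/6J mice (n = 3 per dose) got a single nondepot s.c. injection.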
# [3] = subcutaneous depot pharmacokinetics in mice; type: in vivo, mouse
# In short: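 Male C57BL/6J mice (n = 2) got a single s.c. injection (100 µl) in a lipid-based gel depot designed for sustained release over at least 48 hours. Retro-orbital blood was drawn at 0.5, 1, 2, 4, 6 and 24 hours. Plasma standard curves were 0.5–1000 ng/ml (analog) and 0.5–500 ng/ml (native peptide), 1/x2 regression. Free concentrations were derived with fu,p.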
# [4] = mice, s.c. 1 mg/kg, nondepot formulation
# [5] = male, C57BL/6J, mouse, plasma, sc, 20 mg/kg
compound,measurement,setting,value
"CC[C@H](C)[C@@H]1NC(=O)[C@H](Cc2ccc(O)cc2)NC(=O)[C@@H](N)CSSC[C@@H](C(=O)N2CCC[C@H]2C(=O)N[C@@H](CC(C)C)C(=O)NCC(N)=O)NC(=O)[C@H](CC(N)=O)NC(=O)[C@H](CCC(N)=O)NC1=O [OT, Oxytocin]",OTR % agonist,hOTR (oxytocin receptor),100 (n = 70) %
same,V1a % agonist,V1a receptor,94 (n = 70) %
same,clearance,[1],17.1 mL/min/kg
same,half-life,[1],7.2 min
same,Cmax,"[2]; male, C57BL/6J, mouse, plasma, sc, 1 mg/kg",216 nM
same,free Cmax,[2]; [4],191 nM
same,time of Cmax postdose,[2]; [4],0.25 h
same,Cmax,[3]; [5],65.4 nM
same,half-life,[3]; [5],7.3 h
same,free Cmax,"[3]; mice, s.c. 20 mg/kg, depot formulation",58.2 nM
